In brackets after ≈: the same amount, converted by molar mass. Activity calls are given as the source filed them. The calls are words filed in the database; no cut-off is given here.

Test [1] has as its system Streptococcus pneumoniae. As to the kind of experiment: Antibacterial activity against Streptococcus pneumoniae 210 expressing mefA efflux pump by broth microdilution method. Format: functional. Put shortly: (§1)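 MIC by broth microdilution following CLSI guidelines for S. pneumoniae and H. influenzae.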
In test [2] the test system is Streptococcus pneumoniae. As to the kind of experiment: Antibacterial activity against erythromycin-resistant Streptococcus pneumoniae 205 expressing ermB ribosomal methylase by broth microdilution method. The class given is functional. Put shortly: (§2)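 MIC by broth microdilution, following Clinical and Laboratory Standards Institute guidelines for S. pneumoniae and S. pyogenes.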
(In general: Dilution methods test growth across graded concentrations, often in twofold steps.)

The test system of a further test is Streptococcus pyogenes. As to the kind of experiment: Antibacterial activity against erythromycin-resistant Streptococcus pyogenes 1104 expressing ermB ribosomal methylase by broth microdilution method. The class given is functional. In short, it runs like this: as §2
Test [3] relates to Haemophilus influenzae. The experiment in a line: Antibacterial activity against Haemophilus influenzae ATCC 43095 by broth microdilution method. Format: functional. Put shortly:
as §1

The test system of test [4] is Streptococcus pneumoniae. As to the kind of experiment: Antibacterial activity against eryhtromycin-susceptible Streptococcus pneumoniae ATCC 49619 by broth microdilution method. Format: functional. In short, it runs like this:
as §2

Test [5] relates to Streptococcus pneumoniae. The experiment in a line: Ratio of clarithromycin MIC to compound MIC for eryhtromycin-susceptible Streptococcus pneumoniae ATCC 49619. Format: functional.
Test [6] deals with Haemophilus influenzae. As to the kind of experiment: Ratio of clarithromycin MIC to compound MIC for Haemophilus influenzae ATCC 43095. The class given is functional.
The test system of test [7] is Streptococcus pneumoniae. As to the kind of experiment: Antibacterial activity against erythromycin-resistant Streptococcus pneumoniae 1101 expressing ermB ribosomal methylase infected in po dosed CBA/JN mouse assessed as decrease in bacterial count in lungs administered QD 1 day post-inoculation for 2 days measured after 1 day. The class given is functional, organism-based. Put shortly: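 Five-week-old male CBA/JN mice were inoculated intranasally with erm(B) S. pneumoniae 1101 at 5.5×10^4 CFU/mouse. Oral dosing once daily started the day after inoculation and continued for 2 days. Lung bacterial counts were taken the day after the last dose. Data are given as mean ± S.E., with Steel's test versus untreated control.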

For test [8], the system named is Haemophilus influenzae. As to the kind of experiment: Antibacterial activity against Haemophilus influenzae ATCC 43095 infected in po dosed ICR mouse assessed as decrease in bacterial count in lungs administered QD 1 day post-inoculation for 2 days measured after 1 day. Format: functional, organism-based. In short, it runs like this: (§3)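 Four-week-old male ICR mice were inoculated intratracheally with 5.2×10^6 CFU/mouse. Oral dosing began the day after inoculation, once daily for 2 days. Lung bacterial counts were taken the day after the last dose and are given as mean ± S.E. versus untreated control, with Steel's test.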

Test [9] deals with Haemophilus influenzae. As to the kind of experiment: Antibacterial activity against Haemophilus influenzae ATCC 43095 infected in ICR mouse assessed as decrease in bacterial count in lungs at 50 mg/kg, po administered QD 1 day post-inoculation for 2 days measured after 1 day. The class given is functional, organism-based. Further details: dose 50 mg/kg. In short, it runs like this: as §3

Test [10] has as its system Streptococcus pneumoniae. The experiment in a line: Antibacterial activity against erythromycin-resistant Streptococcus pneumoniae 1101 expressing ermB ribosomal methylase by broth microdilution method. The class given is functional. In short, it runs like this: as §2

Consider `CC[C@H]1OC(=O)[C@H](C)[C@@H](O[C@H]2C[C@@](C)(OC)[C@@H](O)[C@H](C)O2)[C@H](C)[C@@H](O[C@@H]2O[C@H](C)C[C@H](N(C)C)[C@H]2O)[C@](C)(O)C[C@@H](C)CN(C)[C@H](C)[C@@H](O)[C@]1(C)O` [AZITHROMYCIN], for which the MIC with Streptococcus pneumoniae [1] was 2 µg/mL (≈ 2.67 µM); with Streptococcus pneumoniae [2] it was over 128000 ng/mL; against Streptococcus pyogenes, over 128 µg/mL; against Haemophilus influenzae [3] it was 0.5 µg/mL (≈ 0.668 µM); with Streptococcus pneumoniae [4], 60 ng/mL (≈ 0.0801 µM).
For `CC[C@H]1OC(=O)[C@@](C)(F)C(=O)[C@H](C)[C@@H](O[C@@H]2O[C@H](C)C[C@H](N(C)C)[C@H]2O)[C@](C)(OCC#Cc2cc(-c3cccnn3)no2)C[C@@H](C)C(=O)[C@H](C)[C@H]2NC(=O)O[C@@]21C`, the MIC against Streptococcus pneumoniae [1] worked out at 0.03 µg/mL (≈ 0.0375 µM); against Streptococcus pneumoniae [2], 8 ng/mL (≈ 0.01 µM); with Streptococcus pyogenes it was 1 µg/mL (≈ 1.25 µM); against Haemophilus influenzae [3], 2 µg/mL (≈ 2.5 µM); against Streptococcus pneumoniae [4], 8 ng/mL (≈ 0.01 µM); in the test with Streptococcus pneumoniae [10], 0.016 µg/mL (≈ 0.02 µM). Also, the Ratio with Streptococcus pneumoniae [5] amounted to 4; in the test with Haemophilus influenzae [6], 2. The Activity result with Streptococcus pneumoniae [7] and in the test on Haemophilus influenzae [8] was “Dose-dependent effect” each time. Besides, in the test with Haemophilus influenzae [9], the result was Active.
On to `CC[C@H]1OC(=O)[C@@](C)(F)C(=O)[C@H](C)[C@@H](O[C@@H]2O[C@H](C)C[C@H](N(C)C)[C@H]2O)[C@](C)(OCC#Cc2cc(-c3ncccn3)no2)C[C@@H](C)C(=O)[C@H](C)[C@H]2NC(=O)O[C@@]21C`, for which the MIC in the test with Streptococcus pneumoniae [1] was found to be 0.03 µg/mL (≈ 0.0375 µM); in the test on Streptococcus pneumoniae [2] it was 8 ng/mL (≈ 0.01 µM); against Streptococcus pyogenes, 2 µg/mL (≈ 2.5 µM); in the test with Haemophilus influenzae [3], 2 µg/mL (≈ 2.5 µM); against Streptococcus pneumoniae [4] it was 8 ng/mL (≈ 0.01 µM); against Streptococcus pneumoniae [10], 0.016 µg/mL (≈ 0.02 µM). Further, the Ratio in the test with Streptococcus pneumoniae [5] was 4; with Haemophilus influenzae [6], 2. The Activity result with Streptococcus pneumoniae [7] and in the test on Haemophilus influenzae [8] was “Dose-dependent effect” throughout.
As for `CC[C@H]1OC(=O)[C@H](C)[C@@H](O[C@H]2C[C@@](C)(OC)[C@@H](O)[C@H](C)O2)[C@H](C)[C@@H](O[C@@H]2O[C@H](C)C[C@H](N(C)C)[C@H]2O)[C@](C)(OC)C[C@@H](C)C(=O)[C@H](C)[C@@H](O)[C@]1(C)O` [CLARITHROMYCIN], the MIC with Streptococcus pneumoniae [1] is 2 µg/mL (≈ 2.67 µM); in the test with Streptococcus pneumoniae [2], over 128000 ng/mL; against Streptococcus pyogenes, over 128 µg/mL; in the test on Haemophilus influenzae [3] it was 4 µg/mL (≈ 5.35 µM); with Streptococcus pneumoniae [4], 30 ng/mL (≈ 0.0401 µM).
On to `CC[C@H]1OC(=O)[C@@](C)(F)C(=O)[C@H](C)[C@@H](O[C@@H]2O[C@H](C)C[C@H](N(C)C)[C@H]2O)[C@](C)(OCC#Cc2cc(-c3cnc(N)nc3)no2)C[C@@H](C)C(=O)[C@H](C)[C@H]2NC(=O)O[C@@]21C`, for which the MIC in the test on Streptococcus pneumoniae [1] was 0.03 µg/mL (≈ 0.0368 µM); against Streptococcus pneumoniae [2] it was 8 ng/mL (≈ 0.00982 µM); against Streptococcus pyogenes, 0.06 µg/mL (≈ 0.0736 µM); with Haemophilus influenzae [3], 2 µg/mL (≈ 2.45 µM); in the test on Streptococcus pneumoniae [4] it was 8 ng/mL (≈ 0.00982 µM); in the test on Streptococcus pneumoniae [10], 0.008 µg/mL (≈ 0.00982 µM). Moreover, the Ratio was 4 in the test with Streptococcus pneumoniae [5] and 2 in the test with Haemophilus influenzae [6]. In addition, the Activity entry with Streptococcus pneumoniae [7] and in the test with Haemophilus influenzae [8] was “Dose-dependent effect” each time.
